This is an account of results in ChEMBL document CHEMBL4400551, “Discovery and lead optimisation of a potent, selective and orally bioavailable RARβ agonist for the potential treatment of nerve injury” (Bioorg Med Chem Lett, 2019).

Calls of active or inactive are those of the source. No cut-off for these calls is given here.

In series [1] the target is T1, Retinoic acid receptor gamma (Mus musculus, UniProt P18911).
T1 sequence (P18911 whole entry): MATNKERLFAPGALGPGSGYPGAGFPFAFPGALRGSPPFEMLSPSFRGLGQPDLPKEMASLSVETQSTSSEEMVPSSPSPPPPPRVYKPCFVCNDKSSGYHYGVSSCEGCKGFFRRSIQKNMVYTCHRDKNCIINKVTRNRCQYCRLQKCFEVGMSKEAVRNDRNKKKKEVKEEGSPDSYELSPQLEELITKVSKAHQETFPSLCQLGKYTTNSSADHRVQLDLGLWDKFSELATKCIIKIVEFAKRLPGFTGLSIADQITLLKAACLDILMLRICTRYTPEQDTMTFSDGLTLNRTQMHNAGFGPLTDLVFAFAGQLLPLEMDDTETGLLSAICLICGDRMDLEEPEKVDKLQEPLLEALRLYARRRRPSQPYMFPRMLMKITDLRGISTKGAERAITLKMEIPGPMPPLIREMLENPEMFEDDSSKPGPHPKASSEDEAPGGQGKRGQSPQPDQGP
Description: Transactivation of GAL4-fused mouse RARgamma-LBD expressed in COS-7 cells after 24 hrs by bright-Glo reagent based assay. It counts as cell-based. Summed up: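 Transactivation assays with mouse RAR α, β and γ ligand binding domains; values usually from three separate experiments, with error about 20% of the mean.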

For series [2], the species on record is Mus musculus. The series is described as follows: Selectivity ratio of EC50 for GAL4-fused mouse RARalpha LBD expressed in COS-7 cells to EC50 for GAL4-fused mouse RARbeta-LBD expressed in COS-7 cells. Type of series: cell-based.
The nature of series [3]: Fraction absorbed in Sprague-Dawley rat at 1 to 10 mg/kg, po by LC-MS/MS analysis. Type of series: ADME, organism-based. As to conditions: in vivo, read-out: Fabs. Summed up: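 Rats: oral doses of 1, 3 and 10 mg/kg in 8% ethanol/92% PEG-400; iv reference 0.5 mg/kg in 4% DMSO, 38% PEG-400, 58% (0.9%) NaCl. Fraction absorbed is the mean over the three oral doses relative to the iv dose.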

For series [4], the system named is HepG2. Description: Cytotoxicity against human HepG2 cells at 50 uM. Particulars: hepg2, 50 µM. It counts as cell-based. A digest of the protocol: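 HepG2 cell toxicity assay; highest concentration tested 50 μM.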
Series [5] concerns the target Voltage-gated inwardly rectifying potassium channel KCNH2 (Homo sapiens, UniProt Q12809). The series is described as follows: Displacement of [3H]astemizole from human ERG at 10 uM. A digest of the protocol: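 HERG channel binding assay at 10 μM.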
For orientation: Loss of bound radioactivity is the signal in a displacement assay; it reports binding, not function.

Series [6] is described as follows: Genotoxicity in Salmonella typhimurium TA98 at 100 uM by Ames test. It counts as toxicity. Particulars: salmonella enterica subsp. enterica serovar typhimurium. A digest of the protocol:
(§1)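 Ames test in three bacterial strains.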
Background: The Ames test detects mutagens through reverse mutation in bacteria.

Series [7] concerns Rattus norvegicus. Description: Neuroprotective activity in avulsed rat model assessed as reduction in latency for time taken to sense and remove the tape from the paw of the lesioned forelimbs at 3 mg/kg, po administered every other day for 4 weeks. Type of series: functional, organism-based. A digest of the protocol: (§2)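 Rats with avulsion injury given 3 mg/kg orally three times a week, every other day; sensory and locomotor function assessed. Mean of n = 8; two-way repeated-measures ANOVA with Tukey's post-hoc test.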

In series [8] the test system is CHO-MG. Description: Agonist activity at RARbeta in CHO-MG cells assessed as increase in neurite length after 24 hrs by immunostaining based assay. It counts as cell-based. As to conditions: Cricetulus griseus. Summed up:
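Cerebellar neurons cultured on a CHO-MAG cell monolayer; 24 hr exposure to vehicle or agonist at 1×10^-8 – 1×10^-6 M. Neurite outgrowth read by immunostaining and neurite length quantification; means of 3 independent experiments; Student's t-test, vehicle versus highest dose.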

Series [9] can be described thus: Drug uptake in Sprague-Dawley rat brain at 1 to 10 mg/kg, po measured after 8 hrs by LC-MS/MS analysis. It counts as ADME, organism-based. As to conditions: in vivo. A digest of the protocol: (§3)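 Oral dosing to rats; brain tissue and plasma levels compared 8 h after dosing.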
Series [10] can be described thus: Drug uptake in Sprague-Dawley rat plasma at 1 to 10 mg/kg, po measured after 8 hrs by LC-MS/MS analysis. It counts as ADME, organism-based. As to conditions: in vivo. Summed up:
as §3

Series [11] is described as follows: Genotoxicity in Salmonella typhimurium TA100 at 100 uM by Ames test. Type of series: toxicity. Particulars: salmonella enterica subsp. enterica serovar typhimurium. A digest of the protocol: as §1
Series [12] can be described thus: Genotoxicity in Salmonella typhimurium TA1535 at 100 uM by Ames test. Particulars: salmonella enterica subsp. enterica serovar typhimurium. Type of series: toxicity. Summed up:
as §1

Series [13] deals with Salmonella typhimurium. The series is described as follows: Toxicity in Salmonella typhimurium TA100 at 100 uM. Type of series: organism-based. Particulars: salmonella enterica subsp. enterica serovar typhimurium. Summed up: (§4)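 Bacterial cytotoxicity testing up to 100 μM.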
Series [14] deals with Salmonella typhimurium. Description: Toxicity in Salmonella typhimurium TA1535 at 100 uM. It counts as organism-based. As to conditions: salmonella enterica subsp. enterica serovar typhimurium. Summed up: as §4
Series [15] relates to Salmonella typhimurium. The series is described as follows: Toxicity in Salmonella typhimurium TA98 at 100 uM. It counts as organism-based. Particulars: salmonella enterica subsp. enterica serovar typhimurium. A digest of the protocol:
as §4

For series [16], the system named is CHO-K1. Description: Genotoxicity in CHOK1 cells in presence of S9 fraction by micronucleus test. It counts as toxicity, cell-based, Cricetulus griseus. Particulars: chinese hamster. A digest of the protocol: (§5)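 In vitro micronucleus test in CHO-K1 cells, run both with and without S9.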
The subject of series [17] is CHO-K1. Description: Genotoxicity in CHOK1 cells in absence of S9 fraction by micronucleus test. It counts as toxicity, cell-based, Cricetulus griseus. Particulars: chinese hamster. Summed up: as §5
In series [18] the test system is Rattus norvegicus. Description: Neuroprotective activity in avulsed rat model assessed as reduction in number of foot slips in a horizontal ladder by injured forelimb at 3 mg/kg, po administered every other day for 4 weeks. It counts as functional, organism-based. Summed up:
as §2

Voltage-gated inwardly rectifying potassium channel KCNH2, sequence (Q12809 whole entry): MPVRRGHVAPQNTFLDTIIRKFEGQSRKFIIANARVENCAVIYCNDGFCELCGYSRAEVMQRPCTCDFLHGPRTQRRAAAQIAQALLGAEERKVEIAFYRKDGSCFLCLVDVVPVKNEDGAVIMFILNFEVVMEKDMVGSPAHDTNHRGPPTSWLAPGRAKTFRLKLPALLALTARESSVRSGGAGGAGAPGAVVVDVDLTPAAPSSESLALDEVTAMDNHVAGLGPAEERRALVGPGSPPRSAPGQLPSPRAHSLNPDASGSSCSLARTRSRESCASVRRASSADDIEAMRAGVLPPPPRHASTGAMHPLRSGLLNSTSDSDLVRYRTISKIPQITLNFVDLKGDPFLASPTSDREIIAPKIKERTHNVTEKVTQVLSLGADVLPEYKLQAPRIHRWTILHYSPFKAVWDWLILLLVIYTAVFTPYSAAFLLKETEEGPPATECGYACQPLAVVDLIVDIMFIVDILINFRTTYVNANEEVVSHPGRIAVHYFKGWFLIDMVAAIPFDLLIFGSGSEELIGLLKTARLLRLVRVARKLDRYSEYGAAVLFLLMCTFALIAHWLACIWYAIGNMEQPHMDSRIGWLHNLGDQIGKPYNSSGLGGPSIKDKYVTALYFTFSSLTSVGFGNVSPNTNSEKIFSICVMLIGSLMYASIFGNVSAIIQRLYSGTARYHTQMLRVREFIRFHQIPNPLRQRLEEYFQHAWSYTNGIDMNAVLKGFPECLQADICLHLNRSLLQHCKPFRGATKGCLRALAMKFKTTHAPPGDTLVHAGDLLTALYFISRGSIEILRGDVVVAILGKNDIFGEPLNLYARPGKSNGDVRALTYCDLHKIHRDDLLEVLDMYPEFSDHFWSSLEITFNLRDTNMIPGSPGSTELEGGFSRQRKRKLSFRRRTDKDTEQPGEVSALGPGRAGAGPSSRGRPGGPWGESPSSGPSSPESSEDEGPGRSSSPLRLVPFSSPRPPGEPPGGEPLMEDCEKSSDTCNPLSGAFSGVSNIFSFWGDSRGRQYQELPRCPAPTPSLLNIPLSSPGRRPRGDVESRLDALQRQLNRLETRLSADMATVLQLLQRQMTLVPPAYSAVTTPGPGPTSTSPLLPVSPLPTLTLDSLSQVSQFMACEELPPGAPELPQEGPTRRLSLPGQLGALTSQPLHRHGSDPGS

Take `CCOc1c(Cl)cc(-c2nnc(-c3ccc(C(=O)O)cc3)o2)cc1Cl`: the EC50 – broadly, the concentration needed to bring the measured effect to its halfway point – in series [1] was 150 nM. This counts as sub-micromolar.
Take `Cc1cc(C(=O)O)ccc1-c1noc(-c2cc3c(C)ccc(C)c3o2)n1`: the Ratio EC50 in [2] stood at 13.
On to `Cc1ccc(C)c2oc(-c3nc(-c4ccc(C(=O)O)cc4)no3)cc12`, for which the Ratio EC50 in series [2] came out at 13. For the same molecule, the Fa in series [3] is 80%. The Activity entry in series [4] is “Non-Toxic”; in series [6], “Non-Toxic”; in [8], “Dose-dependent effect”; in series [11], “Non-Toxic”; in [12] it was “Non-Toxic”; in [13], “Non-Toxic”. Besides, the Activity entry in series [14], in [15], in series [16] and in series [17] was “Non-Toxic” in each case. For the same molecule, the “inhibition (INH)” value in [5] is “Not Active”. The outcome in series [7] and in series [18] was Active. In addition, the Drug uptake result in series [9] and in series [10] was “Active” each time.
`CCOc1c(Cl)cc(-c2noc(-c3ccc(C(=O)O)cc3)n2)cc1Cl` returned an EC50 in series [1] of 5.4 nM. This counts as single-digit nanomolar.
Take `Cc1ccc(C)c2oc(-c3nc(-c4ccc(C(=O)O)cc4F)no3)cc12`: the Ratio EC50 in series [2] was 5.5.
Still for that read-out and setting: with `Cc1ccc(C)c2oc(-c3nc(-c4ccc(C(=O)O)c(F)c4)no3)cc12` the figure was 7.3; with `Cc1ccc(C)c2oc(-c3nc(-c4ccc(C(=O)O)cc4)no3)nc12`, 10; with `Cc1ccc(C)c2sc(-c3nc(-c4ccc(C(=O)O)cc4)no3)cc12`, 9.
With `CCOc1c(Cl)cc(-c2csc(-c3ccc(C(=O)O)cc3)n2)cc1Cl`, the response in [1] was half-maximal at 160 nM (EC50).
As for `O=C(O)c1ccc(-c2noc(-c3cc4c(C(F)(F)F)ccc(F)c4o3)n2)cc1`, the Ratio EC50 in series [2] stood at 7.6.
With `CC1(C)CCC(C)(C)c2cc(-c3nc(-c4ccc(C(=O)O)cc4)no3)ccc21`, the Ratio EC50 in [2] came to 17.
Same read-out and setting: in the case of `CCCCOCCOc1nc(-c2ccc(C(=O)O)c(F)c2)sc1C` it was 5.8; in that of `CC(C)(C)c1cc(-c2nc(-c3ccc(C(=O)O)cc3)no2)cc(C(C)(C)C)c1`, 2.8.
In turn, `CCOc1c(Cl)cc(-c2cnc(-c3ccc(C(=O)O)cc3)o2)cc1Cl` returned an EC50 in series [1] of 45 nM.
`CCOc1c(Cl)cc(C(=O)Nc2ccc(C(=O)O)cc2)cc1Cl` registered an EC50 in series [1] of 30000 nM.
As to `Cc1cc(-c2noc(-c3cc4c(C)ccc(C)c4o3)n2)ccc1C(=O)O`, the Ratio EC50 in series [2] is 6.4.
